The record followed here is ChEMBL document CHEMBL1138062 (J Med Chem, 2006).

By IC50 is commonly meant the point on the concentration scale where inhibition reaches its midpoint. High values mean lower potency, low ones higher potency. Broadly, the Ki is a dissociation constant, usually derived from enzyme kinetics or from competition with a known ligand.

The species entered for one assay is Mus musculus. Briefly: Inhibition of isoguvacine-induced current in mouse cerebral cortical neurons expressing GABAA receptor by whole cell patch clamp method. It is filed as functional. The method in brief: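 Test agent applied at a range of concentrations against isoguvacine-evoked currents. Currents normalized to the current induced by 20 µM isoguvacine. Mean ± SE from nine neurons. IC50 estimated by linear regression.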

Assay [1] deals with T1, GABA transporter 2 (Mus musculus) (UniProt P31651).
T1 sequence (whole entry): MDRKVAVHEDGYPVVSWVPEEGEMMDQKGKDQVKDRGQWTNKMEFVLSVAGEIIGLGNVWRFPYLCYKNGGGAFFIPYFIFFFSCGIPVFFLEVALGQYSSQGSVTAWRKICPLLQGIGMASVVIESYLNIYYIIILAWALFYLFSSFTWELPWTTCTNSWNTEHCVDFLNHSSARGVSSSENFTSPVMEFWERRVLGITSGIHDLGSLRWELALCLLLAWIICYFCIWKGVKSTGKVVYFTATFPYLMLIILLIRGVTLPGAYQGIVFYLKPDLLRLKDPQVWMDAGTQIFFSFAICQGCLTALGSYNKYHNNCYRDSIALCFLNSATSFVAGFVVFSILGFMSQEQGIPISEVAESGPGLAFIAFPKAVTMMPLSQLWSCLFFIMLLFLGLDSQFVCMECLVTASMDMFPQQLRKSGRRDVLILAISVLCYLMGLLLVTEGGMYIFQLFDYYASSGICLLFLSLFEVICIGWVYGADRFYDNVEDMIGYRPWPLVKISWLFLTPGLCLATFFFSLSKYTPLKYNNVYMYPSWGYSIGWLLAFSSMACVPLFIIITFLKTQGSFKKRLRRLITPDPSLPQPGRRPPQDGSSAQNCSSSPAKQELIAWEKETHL
In words: Inhibition of [3H]GABA uptake at mouse GABA transporter2 expressed in HEK293 cells at 1 mM. The class given is cell-based.

Assay [2] concerns the target T2, GABA transporter 4 (Mus musculus) (UniProt P31650).
T2 sequence (whole entry): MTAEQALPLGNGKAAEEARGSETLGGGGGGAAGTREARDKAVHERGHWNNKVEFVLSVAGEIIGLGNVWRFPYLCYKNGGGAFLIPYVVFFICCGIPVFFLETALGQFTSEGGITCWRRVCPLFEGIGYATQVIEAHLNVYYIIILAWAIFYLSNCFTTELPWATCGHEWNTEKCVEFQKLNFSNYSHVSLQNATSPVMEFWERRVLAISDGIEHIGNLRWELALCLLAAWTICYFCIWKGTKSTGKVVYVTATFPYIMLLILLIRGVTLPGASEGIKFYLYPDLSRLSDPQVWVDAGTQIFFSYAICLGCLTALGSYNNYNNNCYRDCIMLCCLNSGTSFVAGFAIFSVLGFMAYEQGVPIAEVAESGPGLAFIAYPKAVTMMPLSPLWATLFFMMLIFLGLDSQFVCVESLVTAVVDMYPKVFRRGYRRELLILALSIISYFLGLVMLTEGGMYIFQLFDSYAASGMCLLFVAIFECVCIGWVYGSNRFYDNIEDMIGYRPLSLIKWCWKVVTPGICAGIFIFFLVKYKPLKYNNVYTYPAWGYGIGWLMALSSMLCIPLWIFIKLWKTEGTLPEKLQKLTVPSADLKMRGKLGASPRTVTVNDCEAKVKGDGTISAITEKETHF
In words: Inhibition of [3H]GABA uptake at mouse GABA transporter4 expressed in HEK293 cells at 1 mM. It is filed as cell-based.

The nature of assay [3]: Agonist activity at GABAA receptor in mouse cerebral cortical neurons assessed as induction of peak current at 3 mM relative to GABA by whole cell patch clamp method. It is filed as functional. The method in brief: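 Peak currents evoked by 3 mM test agent compared with a close to maximal GABA response (600 µM). Specificity was checked by pretreating cells with gabazine (100 µM) for 15 s, then co-applying gabazine (100 µM) with agonist (3 mM). Values are mean ± SE, N = 3–7.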

The target in assay [4] is Sodium- and chloride-dependent GABA transporter 1 (Mus musculus) (UniProt P31648). Briefly: Inhibition of [3H]GABA uptake at mouse GABA transporter1 expressed in HEK293 cells at 1 mM. It is filed as cell-based.
In assay [5] the target is GABA-A receptor; anion channel. In words: Displacement of [3H]muscimol from GABAA receptor in rat brain synaptic membranes. The class given is cell membranes, Membrane. In short, it runs like this: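 Rat brain membrane preparations used for receptor binding. IC50 and Ki treated as log-normally distributed; mean and SEM calculated on the log scale, with the range given as the antilog of log mean ± SEM.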
In general terms: Loss of bound radioactivity is the signal in a displacement assay; it reports binding, not function.

Assay [6] concerns the target T3, GABA transporter 3 (Mus musculus) (UniProt P31649).
T3 sequence (whole entry): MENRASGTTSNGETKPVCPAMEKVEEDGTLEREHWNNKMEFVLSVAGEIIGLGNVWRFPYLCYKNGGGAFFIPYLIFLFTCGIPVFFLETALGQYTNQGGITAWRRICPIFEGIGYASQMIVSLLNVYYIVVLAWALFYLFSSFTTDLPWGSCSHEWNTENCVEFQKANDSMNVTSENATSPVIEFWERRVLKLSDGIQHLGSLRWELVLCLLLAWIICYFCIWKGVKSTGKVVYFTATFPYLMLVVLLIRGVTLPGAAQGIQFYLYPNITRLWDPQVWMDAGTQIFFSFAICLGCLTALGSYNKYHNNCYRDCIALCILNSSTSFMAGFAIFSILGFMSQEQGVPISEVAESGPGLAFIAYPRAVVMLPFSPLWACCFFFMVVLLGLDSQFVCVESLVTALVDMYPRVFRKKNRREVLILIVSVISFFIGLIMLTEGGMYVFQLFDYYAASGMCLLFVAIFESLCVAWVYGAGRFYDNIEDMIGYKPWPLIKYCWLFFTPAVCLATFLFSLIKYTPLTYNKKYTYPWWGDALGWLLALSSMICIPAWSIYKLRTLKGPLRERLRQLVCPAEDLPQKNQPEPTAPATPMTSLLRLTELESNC
Briefly: Inhibition of [3H]GABA uptake at mouse GABA transporter3 expressed in HEK293 cells at 1 mM. The class given is cell-based.

The next assay deals with GABA-B receptor (rat). In words: Inhibition of [3H]GABA binding in GABAB receptor in rat brain synaptic membranes.

Structures are written as SMILES. Calls of active or inactive are those of the source. No cut-off for these calls is given here.

With `NCCCCc1nonc1O`, the inhibition entry in the assay filed under Mus musculus is “Dose-dependent effect”. Also, the inhibition result in assay [1], in assay [2], in assay [4] and in assay [6] was “inactive” throughout. Moreover, in assay [3], the Activity is 0.8%. The IC50 (in assay [5]; on GABA-B receptor (rat)) was greater than 100 µM in each case.
On to `NCCc1nonc1O`, for which, in the assay filed under Mus musculus, the inhibition entry was “Dose-dependent effect”. Moreover, the inhibition entry in assay [1], in assay [2], in assay [4] and in assay [6] was “inactive” each time. Besides, the Activity in assay [3] is 40%. In addition, the affinity in assay [5], expressed as Ki, was 13 µM. On GABA-B receptor (rat), this compound gave an IC50 of 2 µM.
As to `NCCCc1nonc1O`, the inhibition result in the assay filed under Mus musculus is “Dose-dependent effect”. The inhibition entry in assay [1], in assay [2], in assay [4] and in assay [6] was “inactive” in each case. Also, the Activity in assay [3] is listed as 14%. In assay [5], this compound came in with a Ki of 27 µM. This compound also yielded an IC50 at GABA-B receptor (rat) of 25 µM.
